Calls of active or inactive are those of the source. The rule behind the calls is not given here.
Key:
[1] = molecular target: T1, Polyunsaturated fatty acid lipoxygenase ALOX15 (Homo sapiens, UniProt P16050); experiment: Inhibition of human recombinant N-terminal His6-tagged 15-LOX1 expressed in Escherichia coli BL21(DE3) using linoleic acid as substrate preincubated for 8 mins followed by substrate addition by UV absorption analysis
T1 sequence (P16050 whole entry): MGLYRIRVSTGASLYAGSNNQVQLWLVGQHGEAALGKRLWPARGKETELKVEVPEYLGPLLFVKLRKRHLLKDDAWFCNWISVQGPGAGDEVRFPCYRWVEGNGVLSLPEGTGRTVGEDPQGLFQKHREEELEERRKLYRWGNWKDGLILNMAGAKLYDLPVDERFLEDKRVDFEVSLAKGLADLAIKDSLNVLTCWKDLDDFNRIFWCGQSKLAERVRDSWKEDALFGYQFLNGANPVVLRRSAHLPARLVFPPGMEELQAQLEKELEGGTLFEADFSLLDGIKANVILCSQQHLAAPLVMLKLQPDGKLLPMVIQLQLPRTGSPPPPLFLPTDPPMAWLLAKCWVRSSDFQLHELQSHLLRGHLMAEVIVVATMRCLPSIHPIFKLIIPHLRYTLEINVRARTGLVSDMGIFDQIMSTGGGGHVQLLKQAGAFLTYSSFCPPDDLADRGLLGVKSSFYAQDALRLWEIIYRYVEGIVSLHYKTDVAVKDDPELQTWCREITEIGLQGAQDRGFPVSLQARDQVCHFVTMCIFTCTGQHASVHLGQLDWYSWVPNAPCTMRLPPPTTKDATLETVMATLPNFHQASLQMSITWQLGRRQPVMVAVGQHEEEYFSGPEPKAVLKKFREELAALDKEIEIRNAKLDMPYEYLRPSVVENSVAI

[2] = Stability of compund in pH 7.5 HEPES buffer at 25 uM in presence of human recombinant N-terminal His6-tagged 15-LOX1 expressed in Escherichia coli BL21(DE3) by UV absorption analysis; assay type: physicochemical; settings: pH 7.5, 25 µM
Summary of the method: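 LA-free control in 25 mM HEPES pH 7.5 at 25 µM compound, run in triplicate. Buffer plus compound was mixed with 10 µL ethanol in place of substrate, then 15-LOX-1 enzyme solution was added. DMSO/buffer served as the vehicle control and buffer replaced enzyme in the blank. Absorbance at 234 nm was monitored over time.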

[3] = Stability of compund in pH 7.5 HEPES buffer at 25 uM in presence of substrate linoleic acid by UV absorption analysis; assay type: physicochemical; settings: pH 7.5, 25 µM
Summary of the method: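 Enzyme-free control in 25 mM HEPES pH 7.5 at 25 µM compound, run in triplicate, with buffer replacing enzyme. 10 µL of 500 µM linoleic acid stock in ethanol was added; ethanol alone served as the blank, and DMSO/buffer as the vehicle control. Absorbance at 234 nm was monitored over time.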

[4] = Antioxidant activity assessed as DPPH radical scavenging activity incubated for 15 mins under dark condition by spectrophotometric method; assay type: functional
Summary of the method: (§1)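 DPPH radical-scavenging assay run in triplicate in MeOH with 10% DMSO. Compounds were serially diluted 10-fold from a top concentration of 1 mM, or 250 or 500 µM for some, down to 1 nM, with DPPH fixed at 0.1 mM. Incubation was 15 min at ambient temperature, protected from light, with A517 read. The compound-only series was subtracted, data normalized to no-inhibitor absorbance, and EC50 fitted by nonlinear dose–response.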

[5] = Antioxidant activity assessed as ferric ion reducing activity by measuring Fe2+ levels using Fe2+-TPTZ measured 15 secs for 5 mins by FRAP assay; assay type: functional
[6] = Antioxidant activity assessed as DPPH radical scavenging activity at 500 uM incubated for 15 mins under dark condition by spectrophotometric method; assay type: functional; summary of the method: as §1
[7] = Antioxidant activity assessed as DPPH radical scavenging activity at 250 uM incubated for 15 mins under dark condition by spectrophotometric method; assay type: functional; summary of the method: as §1

SMILES	IC50 [1]	Stability [2]	Stability [3]	Activity [4]	Activity [5]	other results
CCOC(=O)c1[nH]c2cc(Cl)ccc2c1/C=N/NC(=O)[C@H](Cc1ccccc1)NC(=O)OC(C)(C)C	> 10 µM					
CCOC(=O)c1[nH]c2cc(Cl)ccc2c1/C=N/NC(=O)C1CCN(C(=O)OC(C)(C)C)CC1	0.47 µM	Stable	Stable	inactive	< 50 µmol/L	
CCOC(=O)c1[nH]c2cc(Cl)ccc2c1/C=N/NC(=O)CCC(C)C	> 10 µM					
CCOC(=O)c1[nH]c2cc(Cl)ccc2c1/C=N/NC(=O)COc1ccccc1Cl		Stable	Stable		< 50 µmol/L	Activity [7]: inactive
CCOC(=O)c1[nH]c2cc(Cl)ccc2c1C=O				inactive	< 50 µmol/L	
CCOC(=O)c1[nH]c2cc(Cl)ccc2c1/C=N/NC(=O)CCc1ccccc1	> 10 µM					
CCOC(=O)c1[nH]c2cc(Cl)ccc2c1/C=N/NC(=O)COc1ccccc1	> 10 µM				< 50 µmol/L	Activity [6]: inactive
CCOC(=O)c1[nH]c2cc(Cl)ccc2c1/C=N/NC(=O)CCCOc1ccc(Cl)cc1Cl	> 10 µM					
CCOC(=O)c1[nH]c2cc(Cl)ccc2c1/C=N/NC(=O)Cc1ccccc1	> 10 µM			inactive	< 50 µmol/L	
CCOC(=O)c1[nH]c2cc(Cl)ccc2c1/C=N/NC(=O)c1cc(C(C)(C)C)nn1Cc1cccc(C)c1	4.22 µM			inactive	< 50 µmol/L	
O=C1O[C@H]([C@@H](O)CO)C(O)=C1O [ASCORBIC ACID]						EC50 [4]: 17.2 µM
CCOC(=O)c1[nH]c2cc(Cl)ccc2c1/C=N/NC(=O)COc1ccc([N+](=O)[O-])cc1	> 10 µM					

Second part, led by results:

IC50 [1]	Stability [2]	Stability [3]	SMILES	Activity [4]	Activity [5]	other results
	Stable	Stable	CCOC(=O)c1[nH]c2cc(Cl)ccc2c1/C=N/NC(=O)COc1ccc(Cl)cc1Cl	inactive	< 50 µmol/L	
> 10 µM			CCOC(=O)c1[nH]c2cc(Cl)ccc2c1/C=N/NC(=O)CNc1cccc([N+](=O)[O-])c1			
	Stable	Stable	CCOC(=O)c1[nH]c2cc(Cl)ccc2c1/C=N/NC(=O)COc1ccc(Cl)cc1		< 50 µmol/L	Activity [6]: inactive
> 10 µM			CCOC(=O)c1[nH]c2cc(Cl)ccc2c1/C=N/NC(=O)CC1CCCC1			
> 10 µM			CCOC(=O)c1[nH]c2cc(Cl)ccc2c1/C=N/NC(=O)COc1cccc2ccccc12			
1.8 µM	Stable	Stable	CCOC(=O)c1[nH]c2cc(Cl)ccc2c1/C=N/NC(=O)Cc1cccc(O)c1	inactive	< 50 µmol/L	
	Stable	Stable	CCOC(=O)c1[nH]c2cc(Cl)ccc2c1/C=N/NC(=O)CSc1nc2ccccc2[nH]1	inactive	< 50 µmol/L	
> 10 µM			CCCCC(=O)N/N=C/c1c(C(=O)OCC)[nH]c2cc(Cl)ccc12			
	Stable	Stable	CCOC(=O)c1[nH]c2cc(Cl)ccc2c1/C=N/NC(=O)Cc1ccc(OC)c(OC)c1		< 50 µmol/L	Activity [7]: inactive
> 10 µM			CCOC(=O)c1[nH]c2cc(Cl)ccc2c1/C=N/NC(=O)Cc1cccs1			
	Stable	Stable	CCOC(=O)c1[nH]c2cc(Cl)ccc2c1/C=N/NC(=O)Cc1cccnc1	inactive	< 50 µmol/L	

— ChEMBL document CHEMBL4393683, “A combinatorial approach for the discovery of drug-like inhibitors of 15-lipoxygenase-1” (Eur J Med Chem, 2019)
